Experimental data reported in ChEMBL document CHEMBL4354819, “Discovery of Novel Small Molecule Dual Inhibitors Targeting Toll-Like Receptors 7 and 8” (J Med Chem, 2019).
Active and inactive are the calls of the source. The calls are words filed in the database; no cut-off is given here.

Legend:
[1] = target: Toll-like receptor 7 (Mus musculus) (UniProt P58681); assay: Inhibition of endogenous mouse TLR7 in mouse RAW264.7 cells assessed as resiquimod-induced NO production at 1.25 uM incubated for 18 to 24 hrs
Chain of Toll-like receptor 7 (Mus musculus) (P58681 whole entry, looked up): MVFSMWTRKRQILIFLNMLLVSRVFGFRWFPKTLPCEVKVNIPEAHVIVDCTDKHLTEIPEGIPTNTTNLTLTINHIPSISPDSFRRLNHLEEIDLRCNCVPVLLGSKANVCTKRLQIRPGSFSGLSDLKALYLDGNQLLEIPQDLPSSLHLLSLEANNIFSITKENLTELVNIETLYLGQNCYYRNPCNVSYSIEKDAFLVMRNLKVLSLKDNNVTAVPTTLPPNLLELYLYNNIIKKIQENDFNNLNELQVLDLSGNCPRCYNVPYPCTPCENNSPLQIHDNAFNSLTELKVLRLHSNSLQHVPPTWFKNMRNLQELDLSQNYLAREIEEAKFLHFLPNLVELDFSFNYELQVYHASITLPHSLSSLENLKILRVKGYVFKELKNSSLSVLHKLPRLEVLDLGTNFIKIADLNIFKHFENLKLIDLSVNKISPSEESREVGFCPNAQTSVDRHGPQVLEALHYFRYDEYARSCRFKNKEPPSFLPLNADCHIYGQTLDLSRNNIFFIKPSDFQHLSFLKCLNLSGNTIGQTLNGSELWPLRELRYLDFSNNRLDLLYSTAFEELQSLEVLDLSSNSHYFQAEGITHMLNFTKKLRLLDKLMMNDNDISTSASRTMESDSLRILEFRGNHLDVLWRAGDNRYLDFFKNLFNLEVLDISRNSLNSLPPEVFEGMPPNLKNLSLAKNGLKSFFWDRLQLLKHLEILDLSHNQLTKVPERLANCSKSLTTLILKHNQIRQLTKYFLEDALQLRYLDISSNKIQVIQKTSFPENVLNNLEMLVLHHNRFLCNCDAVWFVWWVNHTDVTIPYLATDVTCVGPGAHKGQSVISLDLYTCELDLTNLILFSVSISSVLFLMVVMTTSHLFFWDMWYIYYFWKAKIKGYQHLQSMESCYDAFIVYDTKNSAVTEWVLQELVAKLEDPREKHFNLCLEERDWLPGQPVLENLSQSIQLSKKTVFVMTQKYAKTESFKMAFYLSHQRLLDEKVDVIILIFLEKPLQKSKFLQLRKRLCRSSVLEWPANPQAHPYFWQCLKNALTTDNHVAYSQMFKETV

[2] = target: T1, Toll-like receptor 8 (Homo sapiens) (UniProt Q9NR97); assay: Inhibition of human TLR8 expressed in HEK293 cells assessed as reduction in R848-induced NFkappaB production at 5 to 20 uM incubated for 16 hrs by quanti-blue SEAP assay; type: cell-based
T1 sequence (whole entry): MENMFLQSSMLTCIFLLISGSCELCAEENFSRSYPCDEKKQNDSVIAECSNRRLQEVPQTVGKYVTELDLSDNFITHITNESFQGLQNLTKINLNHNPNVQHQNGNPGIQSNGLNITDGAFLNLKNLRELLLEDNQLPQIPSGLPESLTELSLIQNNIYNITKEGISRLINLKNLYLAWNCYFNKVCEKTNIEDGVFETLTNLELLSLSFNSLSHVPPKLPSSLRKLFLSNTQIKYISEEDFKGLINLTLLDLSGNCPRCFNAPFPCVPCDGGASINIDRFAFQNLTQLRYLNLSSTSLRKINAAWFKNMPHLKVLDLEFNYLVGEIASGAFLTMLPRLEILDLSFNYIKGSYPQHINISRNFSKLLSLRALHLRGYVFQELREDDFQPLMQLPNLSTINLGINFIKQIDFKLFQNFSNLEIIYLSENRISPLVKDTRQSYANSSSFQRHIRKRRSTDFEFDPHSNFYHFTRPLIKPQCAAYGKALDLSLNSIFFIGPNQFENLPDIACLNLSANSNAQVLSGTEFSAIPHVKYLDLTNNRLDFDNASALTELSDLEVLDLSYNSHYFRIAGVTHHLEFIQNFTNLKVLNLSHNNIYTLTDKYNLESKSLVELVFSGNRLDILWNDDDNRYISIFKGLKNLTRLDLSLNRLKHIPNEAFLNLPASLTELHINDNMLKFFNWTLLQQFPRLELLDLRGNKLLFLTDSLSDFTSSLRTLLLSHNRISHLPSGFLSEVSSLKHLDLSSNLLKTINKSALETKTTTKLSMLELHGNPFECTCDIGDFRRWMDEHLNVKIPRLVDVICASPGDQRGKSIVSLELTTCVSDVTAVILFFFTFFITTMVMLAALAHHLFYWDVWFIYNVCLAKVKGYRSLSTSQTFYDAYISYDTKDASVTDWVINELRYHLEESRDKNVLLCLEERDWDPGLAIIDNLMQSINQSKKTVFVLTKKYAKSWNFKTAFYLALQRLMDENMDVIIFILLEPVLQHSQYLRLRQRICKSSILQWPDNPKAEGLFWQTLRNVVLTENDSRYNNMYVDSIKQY
Summary of the method: (§1)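 Selectivity panel in stably transfected HEK 293-Blue cells, each overexpressing one human TLR with an inducible SEAP reporter. Agonists: Pam3CSK4 (TLR1/2), Pam2CSK4 (TLR2/6), poly(I:C) (TLR3), LPS (TLR4), R848 (TLR7/8), ODN 2006 (TLR9). Cells were exposed to compound for 16 h. Activity = (raw − untreated)/(ligand + solvent − untreated), with ligand + solvent set as 100%.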

[3] = target: T2, Toll-like receptor 7 (Homo sapiens) (UniProt Q9NYK1); assay: Inhibition of human TLR7 expressed in HEK293 cells assessed as reduction in resiquimod-induced NFkappaB production at 0.5 uM incubated for 16 hrs by quanti-blue SEAP assay; type: cell-based
T2 sequence (whole entry): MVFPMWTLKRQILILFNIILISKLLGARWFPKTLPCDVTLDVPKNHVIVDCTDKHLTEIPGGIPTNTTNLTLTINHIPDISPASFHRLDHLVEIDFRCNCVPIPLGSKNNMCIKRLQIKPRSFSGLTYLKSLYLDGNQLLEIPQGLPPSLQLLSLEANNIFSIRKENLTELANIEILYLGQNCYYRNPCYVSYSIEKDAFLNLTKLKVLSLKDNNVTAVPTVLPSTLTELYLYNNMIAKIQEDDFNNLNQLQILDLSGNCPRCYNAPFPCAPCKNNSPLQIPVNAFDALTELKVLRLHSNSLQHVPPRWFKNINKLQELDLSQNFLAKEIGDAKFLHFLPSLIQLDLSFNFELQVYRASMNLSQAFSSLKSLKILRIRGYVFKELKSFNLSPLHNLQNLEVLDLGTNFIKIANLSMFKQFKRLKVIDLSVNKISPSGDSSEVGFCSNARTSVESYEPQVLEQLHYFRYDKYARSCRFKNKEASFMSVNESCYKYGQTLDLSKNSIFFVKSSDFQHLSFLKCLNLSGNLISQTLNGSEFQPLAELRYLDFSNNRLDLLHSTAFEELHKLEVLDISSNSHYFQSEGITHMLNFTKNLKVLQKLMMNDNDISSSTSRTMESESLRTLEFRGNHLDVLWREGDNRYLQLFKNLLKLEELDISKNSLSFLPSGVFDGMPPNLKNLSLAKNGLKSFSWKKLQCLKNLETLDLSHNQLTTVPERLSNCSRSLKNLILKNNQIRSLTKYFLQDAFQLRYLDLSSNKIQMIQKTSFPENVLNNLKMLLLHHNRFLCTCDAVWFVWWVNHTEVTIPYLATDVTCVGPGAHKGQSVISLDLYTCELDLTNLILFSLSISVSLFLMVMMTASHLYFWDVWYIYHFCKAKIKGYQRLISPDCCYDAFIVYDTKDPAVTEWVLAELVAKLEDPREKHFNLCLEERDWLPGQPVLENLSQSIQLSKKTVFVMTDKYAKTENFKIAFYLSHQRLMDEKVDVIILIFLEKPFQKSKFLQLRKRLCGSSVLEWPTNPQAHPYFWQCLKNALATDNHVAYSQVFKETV
Summary of the method: as §1

[4] = target: Toll-like receptor 7 (Mus musculus) (UniProt P58681); assay: Inhibition of endogenous mouse TLR7 in mouse RAW264.7 cells assessed as resiquimod-induced NO production at > 5 uM incubated for 18 to 24 hrs
[5] = target: T1, Toll-like receptor 8 (Homo sapiens); assay: Inhibition of human TLR8 expressed in HEK293 cells assessed as reduction in R848-induced NFkappaB production incubated for 16 hrs by quanti-blue SEAP assay; type: cell-based
Summary of the method: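 HEK 293-Blue cells stably expressing hTLR7 or hTLR8 with an inducible SEAP reporter were incubated 16 h with compound under 1 µg/mL R848 stimulation. SEAP was read at 620 nm. Data were normalized to the R848 control, and IC50 was taken from concentration-response curves. […] Mean ± s.d., n = 3 independent experiments.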

THP-1 = assay: Inhibition of IFN mediated immune response in human THP1 cells assessed as inhibition of G3-YSD-induced cGAS signalling pathway at 5 to 20 uM incubated for 16 hrs by luciferase assay; type: functional, cell-based
Summary of the method: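 THP1-Dual monocytes carrying Lucia luciferase and SEAP reporters were stimulated with 3p-hpRNA (RIG-I agonist) or Y-form dsDNA G3-YSD (cGAS agonist), with or without compound. Secreted Lucia luciferase luminescence was measured as the type I IFN read-out. Mean ± s.d., n = 3 independent experiments.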

inhibition [1] | inhibition [2] | inhibition [3] | inhibition [4] | inhibition [5] | Compound | inhibition (THP-1)
inactive | Active | inactive | Active | – | O=C(Nc1ccc(Oc2cc(C(F)(F)F)cc(C(F)(F)F)c2)cc1)c1c(F)cccc1I | –
– | – | – | – | Dose-dependent effect | O=C(Nc1ccc(Oc2cc(C(F)(F)F)cc(C(F)(F)F)c2)cc1)c1c(F)cccc1Cl | –
– | Active | inactive | – | – | O=C(Nc1ccc(Oc2cncc(C(F)(F)F)c2)cc1)c1c(F)cccc1Cl | Active
– | – | – | Active | – | O=[N+]([O-])c1c(I)cccc1Oc1ccc(-c2nnco2)cc1 | –
